This passage reports IC50, Activity and ED50 results from ChEMBL document CHEMBL1149633, “Protection from endotoxic shock by EVK-203, a novel alkylpolyamine sequestrant of lipopolysaccharide” (Bioorg Med Chem, 2007).

The pIC50 is −log10 of the IC50, conventionally taken in molar units.

One data set deals with HEK293. Briefly: Inhibition of LPS-induced NF-kappaB induction in HEK293 cells co-transfected with TLR4, CD14 and MD2. It is filed as functional, cell-based. The following applies: Homo sapiens. An outline of the steps:
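HEK293 cells stably expressing TLR4, CD14, MD2 and an NF-κB/AP-1-driven secreted alkaline phosphatase reporter. Plated at ~10^5 cells/ml and grown to confluency. Stimulated with 10 ng/ml E. coli O111:B4 LPS plus serially diluted compound, then incubated overnight. seAP in the supernatant was read by chromogen at 620 nm.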

Data set [1] relates to Blood. Briefly: Inhibition of LPS-induced IL6 production in human whole blood. Type of data set: functional, tissue-based. An outline of the steps: (§1)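 EDTA-anticoagulated fresh whole blood from healthy human volunteers, mixed with an equal volume of 20 ng/ml E. coli O111:B4 LPS. Graded compound, diluted in saline, added at the same time. Incubated 4 h. TNF-α, IL-6 and IL-8 were quantified by multiplexed flow-cytometric bead array against recombinant standard curves.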

Data set [2] deals with Blood. Briefly: Inhibition of LPS-induced IL8 production in human whole blood. Type of data set: functional, tissue-based. The method in brief:
as §1

For data set [3], the system named is Blood. Kind of data set: Inhibition of LPS-induced TNFalpha production in human whole blood. It is filed as functional, tissue-based. The method in brief: as §1
The subject of the next data set is J774.A1. Briefly: Inhibition of nitric oxide production in LPS-stimulated mouse J774A.1 cells. It is filed as functional, cell-based. An outline of the steps: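 J774A.1 cells in RPMI-1640 with 10% FBS and 200 μg/ml L-arginine, 37 °C, 5% CO2. Plated at ~10^5 cells/ml, grown to confluency, then given 10 ng/ml E. coli O111:B4 LPS together with serially diluted compound for 16 h. Nitrite measured with Griess reagent (15 min, RT, dark) at 535 nm against a sodium nitrite standard curve.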

For data set [4], the system named is Mus musculus. Briefly: Inhibition of LPS-induced plasma IL6 level in sc dosed mouse pretreated 1 hr before LPS challenge by CBA assay. Type of data set: functional, organism-based. The method in brief: (§2)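 Female outbred CF-1 mice (9–11 weeks, 22–28 g), 5 per group. Graded compound or vehicle given s.c. at −1 h, then 200 ng LPS in saline i.p. at 0 h. Terminal cardiac-puncture blood taken under halothane at 1, 2 and 3 h. Plasma cytokines measured by mouse inflammation bead array.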

In data set [5] the target is T1, MAP kinase p38 (Homo sapiens) (UniProt O15264+Q15759+Q16539+P53778). Kind of data set: Inhibition of p38MAPK phosphorylation in TNF-alpha-induced human whole blood neutrophils. Type of data set: protein assay.
T1 sequence (P53778 whole entry, looked up, chain 1 of 4): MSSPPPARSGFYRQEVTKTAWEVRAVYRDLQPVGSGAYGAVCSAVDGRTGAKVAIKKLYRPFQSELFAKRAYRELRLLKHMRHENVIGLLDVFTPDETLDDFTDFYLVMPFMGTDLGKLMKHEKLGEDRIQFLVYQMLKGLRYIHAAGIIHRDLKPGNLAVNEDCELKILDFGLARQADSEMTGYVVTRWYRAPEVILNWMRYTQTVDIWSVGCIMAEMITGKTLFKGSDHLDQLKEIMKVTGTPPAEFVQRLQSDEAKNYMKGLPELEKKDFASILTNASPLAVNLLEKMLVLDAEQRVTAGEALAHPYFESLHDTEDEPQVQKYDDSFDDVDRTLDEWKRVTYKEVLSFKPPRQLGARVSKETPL
T1 sequence (Q16539 whole entry, looked up, chain 2 of 4): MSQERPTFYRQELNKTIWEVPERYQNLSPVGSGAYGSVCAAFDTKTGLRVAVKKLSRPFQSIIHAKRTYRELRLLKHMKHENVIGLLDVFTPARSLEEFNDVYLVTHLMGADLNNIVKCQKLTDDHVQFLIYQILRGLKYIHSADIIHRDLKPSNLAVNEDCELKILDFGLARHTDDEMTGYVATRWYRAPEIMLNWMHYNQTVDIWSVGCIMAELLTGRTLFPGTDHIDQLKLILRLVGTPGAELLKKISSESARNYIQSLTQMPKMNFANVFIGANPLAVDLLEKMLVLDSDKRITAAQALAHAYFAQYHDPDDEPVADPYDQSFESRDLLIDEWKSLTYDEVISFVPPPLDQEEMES
T1 sequence (Q15759 whole entry, looked up, chain 3 of 4): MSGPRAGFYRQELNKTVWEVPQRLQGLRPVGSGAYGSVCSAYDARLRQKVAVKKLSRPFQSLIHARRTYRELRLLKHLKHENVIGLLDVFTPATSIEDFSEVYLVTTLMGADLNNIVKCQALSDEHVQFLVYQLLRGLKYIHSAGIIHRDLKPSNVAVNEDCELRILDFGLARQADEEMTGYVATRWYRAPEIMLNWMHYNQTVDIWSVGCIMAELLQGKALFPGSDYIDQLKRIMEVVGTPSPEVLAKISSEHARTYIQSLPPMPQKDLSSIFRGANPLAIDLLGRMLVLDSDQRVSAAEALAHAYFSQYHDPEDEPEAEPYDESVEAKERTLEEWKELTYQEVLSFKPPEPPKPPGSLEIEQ
T1 sequence (O15264 whole entry, looked up, chain 4 of 4): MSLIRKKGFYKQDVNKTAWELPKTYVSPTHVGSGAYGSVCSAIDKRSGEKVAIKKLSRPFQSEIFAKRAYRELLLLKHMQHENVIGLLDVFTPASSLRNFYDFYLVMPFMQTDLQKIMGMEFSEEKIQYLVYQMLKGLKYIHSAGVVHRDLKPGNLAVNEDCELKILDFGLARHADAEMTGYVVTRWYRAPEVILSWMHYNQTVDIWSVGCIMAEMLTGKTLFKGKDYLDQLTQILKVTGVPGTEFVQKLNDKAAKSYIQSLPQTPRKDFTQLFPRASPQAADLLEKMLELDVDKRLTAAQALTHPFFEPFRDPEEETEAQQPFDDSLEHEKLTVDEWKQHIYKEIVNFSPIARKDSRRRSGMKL
The test system of data set [6] is Mus musculus. Briefly: Toxicity in mouse at 40 mg/kg, sc after 5 days. It is filed as organism-based. Details: dose 40 mg/kg, route subcutaneous. To be noted: in vivo, 120 h. An outline of the steps:
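Female CF-1 mice were given 40 mg/kg s.c. in the lower flank daily for 5 days (200 mg/kg total), in 0.2 ml isotonic saline with human serum albumin at 66 mg/ml. They were monitored for external signs, and nephro- and hepatotoxicity were assessed by clinical chemistry on Day 6.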

The target of data set [7] is T1, MAP kinase p38 (Homo sapiens). Kind of data set: Inhibition of p38MAPK phosphorylation in LPS-induced human whole blood neutrophils. Type of data set: tissue-based.
For data set [8], the system named is Mus musculus. Kind of data set: Inhibition of LPS-induced plasma MCP1 level in sc dosed mouse pretreated 1 hr before LPS challenge by CBA assay. It is filed as functional, organism-based. The method in brief: as §2
The species entered for data set [9] is Mus musculus. Briefly: Prevention of LPS-induced lethality in D-galactosamine-primed CF1 mouse model of lethal endotoxic shock. Type of data set: functional, organism-based.
Data set [10] is described as follows: Binding affinity to LPS by BODIPY-TR-cadaverine displacement assay. The method in brief: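 Fluorescence displacement of BODIPY-TR-cadaverine (5 μM) bound to E. coli O111:B4 smooth LPS (50 μg/ml), both in the mixture added to the wells. Compound serially diluted two-fold in 50 mM Tris pH 7.4 […], quadruplicates. Ex 580/em 620 nm at 25 °C. ED50 is the dose that displaces 50% of bound probe, taken from a four-parameter logistic fit.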

Data set [11] is filed under the species Mus musculus. Kind of data set: Prevention of TNFalpha induced lethality in CF1 mouse. Type of data set: functional, organism-based. The method in brief:
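Mice were challenged with 100 ng/animal of recombinant murine TNF-α, and lethality was assessed.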

The subject of data set [12] is Mus musculus. Briefly: Inhibition of LPS-induced plasma TNFalpha level in sc dosed mouse pretreated 1 hr before LPS challenge by CBA assay. It is filed as functional, organism-based. An outline of the steps: as §2
The target in data set [13] is T1, MAP kinase p38 (Homo sapiens). Briefly: Inhibition of TNFalpha induced p38MAPK phosphorylation in human whole blood neutrophils. It is filed as tissue-based.
For data set [14], the system named is Mus musculus. Kind of data set: Prevention of LPS-induced lethality in D-galactosamine-primed CF1 mouse model of lethal endotoxic shock at 8 mg/kg, sc administered concurrently to LPS administration. Type of data set: functional, organism-based. Also on record: dose 8 mg/kg. An outline of the steps:
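D-galactosamine-sensitized female CF-1 mice received 8 mg/kg s.c. at different times before or after i.p. LPS (200 ng/animal, 2× LD100, given at 0 h), including concurrent dosing. Survival recorded.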

pIC50: −log10 of the molar value. Calls of active or inactive are those of the source. The rule behind the calls is not given here.

Take `CCCCCCCCCCCCCCC/C=C(/CCCCCCCCCCCCCC)CNCCCNCCCNCCCCNCCCNCCCNC/C(=C\CCCCCCCCCCCCCCC)CCCCCCCCCCCCCC`: the pIC50 in the data set on HEK293 is 4.66.
Still for that read-out and setting: then `CCCCCCCCCCCCCCCCC(CCCCCCCCCCCCCC)CNCCCNCCCNCCCCNCCCN` (stereo not given), with 5.59; and `CCCCCCCCCCCCCCCC(CCCCCCCCCCCCCCC)NCCCNCCCNCCCCNCCCNCCCNC(CCCCCCCCCCCCCCC)CCCCCCCCCCCCCCC`, with 4.68.
As for POLYMYXIN B [listing 1 of 2 here], the negative logarithm of the IC50 (pIC50) with Blood [1] is 4.96; in the data set on Blood [2] it was 4.79; in the data set on Blood [3] it was 4.85; in the data set with J774.A1 (j774.a1), 5.75.
In the case of `CCCCCCCCCCCCCCC/C=C(/CCCCCCCCCCCCCC)CNCCCNCCCNCCCCNCCCN`, the pIC50 was 5.40 in the data set on Blood [1] (Homo sapiens, Blood); 5.51 with Blood [2] (Homo sapiens, Blood); 5.41 with Blood [3] (Homo sapiens, Blood); 5.65 with J774.A1 (Mus musculus, J774.A1); 5.54 in the data set with HEK293. In addition, the Activity entry was “Dose-dependent effect” with Mus musculus [4]; “Non-toxic” in the data set with Mus musculus [6]; “Dose-dependent effect” in data set [7]; “Dose-dependent effect” in the data set on Mus musculus [8]; “Dose-dependent effect” with Mus musculus [12]. Also, the outcome (in [5]; in the data set listed under Mus musculus [11]; in data set [13]) was inactive. Moreover, the outcome in the data set filed under Mus musculus [9] and with Mus musculus [14] was Active. The compound further came in with an ED50 in data set [10] of 3.14 µM.
Consider `CCCCCCCCCCCCCCCCN(CCCCCCCCCCCCCCCC)CCCNCCCNCCCCNCCCN`, for which, in the data set with HEK293, the pIC50 is 5.57.
Still for that read-out and setting: with `CCCCCCCCCCCCCCCC(CCCCCCCCCCCCCCC)NCCCNCCCNCCCCNCCCN` the figure was 5.57.
With POLYMYXIN B [listing 2 of 2 here], the result in data set [5] and in data set [13] was inactive. The Activity result in [7] was “Dose-dependent effect”. Also, the outcome in the data set listed under Mus musculus [9] was Active. Also, the ED50 in data set [10] was 1.22 µM.
